Laboratory results published in ChEMBL document CHEMBL3784955, “Development and in Vitro Evaluation of a Microbicide Gel Formulation for a Novel Non-Nucleoside Reverse Transcriptase Inhibitor Belonging to the N-Dihydroalkyloxybenzyloxopyrimidines (N-DABOs) Family” (J Med Chem, 2016).
Activity calls are given as the source filed them. The calls are words filed in the database; no cut-off is given here.

Tests used:
[1] = Cytotoxicity against human TZM-bl cells assessed as reduction in cell viability after 2 days by WST-1 assay; format: cell-based
Method in brief: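 10 000 TZM-bl cells cultured 48 h with serial compound dilutions; WST-1 added and absorbance at 450 nm read after 90 min. Three replicate wells, ≥2 independent experiments; % viability vs untreated controls, CC₅₀ by nonlinear regression.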

[2] = test system: Human immunodeficiency virus 1; assay: Antiviral activity against HIV1 NL4.3 expressing reverse transcriptase K101E mutant infected in human TZM-bl cells incubated for 30 mins prior to infection measured after 48 hrs by luciferase assay; format: functional, organism-based; settings: Human immunodeficiency virus 1, NL4.3, TZM-bl
Method in brief: (§1)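 TZM-bl cells (10,000/well at 10⁵ cells/mL, medium with 30 μg/mL DEAE dextran) preincubated 30 min at 37 °C, 5% CO₂ with serial compound dilutions. Then 200 TCID₅₀ mutant HIV-1 added per well. After 48 h, luciferase read. Triplicate wells, at least two independent experiments. % inhibition versus untreated controls fitted by nonlinear regression to give EC₅₀.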

Liver microsome = assay: Metabolic stability in liver microsomes (unknown origin) assessed as parent compound remaining; format: ADME; settings: human
[3] = test system: Human immunodeficiency virus 1; assay: Antiviral activity against HIV1 NL4.3 expressing reverse transcriptase E138K mutant infected in human TZM-bl cells incubated for 30 mins prior to infection measured after 48 hrs by luciferase assay; format: functional, organism-based; settings: Human immunodeficiency virus 1, NL4.3, TZM-bl; method in brief: as §1
[4] = test system: Human immunodeficiency virus 1; assay: Antiviral activity against HIV1 NL4.3 infected in human TZM-bl cells incubated for 30 mins prior to infection measured after 48 hrs by luciferase assay; format: functional, organism-based; settings: Human immunodeficiency virus 1, NL4.3, TZM-bl
Method in brief: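 TZM-bl cells (10 000/well, 10⁵ cells/mL in medium with 30 μg/mL DEAE dextran) preincubated 30 min at 37 °C, 5% CO₂ with serial compound dilutions; 200 TCID₅₀ HIV-1 WT or mutant virus added, luciferase read after 48 h. Triplicate wells, ≥2 independent experiments; % inhibition vs untreated controls, EC₅₀ by nonlinear regression.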

[5] = Effective permeability of compound at pH 7.4 after 5 hrs by PAMPA; format: ADME; settings: read-out: Peff
Method in brief: (§2)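 Filter coated with 1% w/v phosphatidylcholine in dodecane; acceptor 50% DMSO in phosphate buffer. 5 h at room temperature with gentle shaking; LC-UV at 280 nm on both sides; Pe calculated in cm/s. Three plates on different days.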

[6] = test system: Human immunodeficiency virus 1; assay: Antiviral activity against HIV1 NL4.3 expressing reverse transcriptase Y181C mutant infected in human TZM-bl cells incubated for 30 mins prior to infection measured after 48 hrs by luciferase assay; format: functional, organism-based; settings: Human immunodeficiency virus 1, NL4.3, TZM-bl; method in brief: as §1
[7] = Effective permeability of compound at pH 4.2 after 5 hrs by PAMPA; format: ADME; settings: read-out: Peff; method in brief: as §2
[8] = test system: Human immunodeficiency virus 1; assay: Antiviral activity against HIV1 NL4.3 expressing reverse transcriptase V106A mutant infected in human TZM-bl cells incubated for 30 mins prior to infection measured after 48 hrs by luciferase assay; format: functional, organism-based; settings: Human immunodeficiency virus 1, NL4.3, TZM-bl; method in brief: as §1
[9] = test system: Human immunodeficiency virus 1; assay: Antiviral activity against HIV1 NL4.3 expressing reverse transcriptase K103N mutant infected in human TZM-bl cells incubated for 30 mins prior to infection measured after 48 hrs by luciferase assay; format: functional, organism-based; settings: Human immunodeficiency virus 1, NL4.3, TZM-bl; method in brief: as §1
[10] = target: Human immunodeficiency virus type 1 reverse transcriptase (Human immunodeficiency virus 1, UniProt Q72547); assay: Inhibition of recombinant HIV1 His-tagged p66/p51 reverse transcriptase expressed in Escherichia coli assessed as reduction in [3H]dTTP incorporation using poly(rA)-oligo(dT) (12 to 18 bp) as template/primer incubated for 20 mins by scintillation counting method
[11] = Cytotoxicity against human TZM-bl cells assessed as reduction in cell viability at 5% gel formulation of compound after 2 days by WST-1 assay; format: cell-based; settings: 48 h
[12] = Selectivity index, ratio of CC50 for human TZM-bl cells to EC50 for HIV1 NL4.3 infected in human TZM-bl cells; format: toxicity, cell-based; settings: read-out: Ratio CC50/EC50
Method in brief: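 SI = CC50/EC50 in TZM-bl cells. EC50: 10 000 cells (10⁵/mL, 30 μg/mL DEAE dextran) preincubated 30 min at 37 °C with serial compound dilutions, then infected with 200 TCID50 virus; luciferase read at 48 h. CC50: 10 000 cells given serial dilutions for 48 h; WST-1 absorbance at 450 nm after 90 min. Triplicates, ≥2 experiments; nonlinear regression.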

[13] = test system: Human immunodeficiency virus 1; assay: Antiviral activity against HIV1 NL4.3 expressing reverse transcriptase V90I mutant infected in human TZM-bl cells incubated for 30 mins prior to infection measured after 48 hrs by luciferase assay; format: functional, organism-based; settings: Human immunodeficiency virus 1, NL4.3, TZM-bl; method in brief: as §1
[14] = test system: Human immunodeficiency virus 1; assay: Antiviral activity against HIV1 NL4.3 infected in human TZM-bl cells using compound gel formulation stored at room temperature in dark for 1 month incubated for 30 mins with cells prior to infection measured after 48 hrs by luciferase assay; format: functional, organism-based
Method in brief: (§3)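 Gel formulation tested by the free-drug TZM-bl procedure alongside free drug in solution and blank gel: 10 000 cells with 30 μg/mL DEAE dextran, 30 min preincubation at 37 °C, 200 TCID₅₀ virus, luciferase after 48 h. Each concentration in triplicate; EC₅₀ from % inhibition vs untreated controls by nonlinear regression.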

[15] = test system: Human immunodeficiency virus 1; assay: Antiviral activity against HIV1 NL4.3 infected in human TZM-bl cells using compound gel formulation incubated for 72 hrs by luciferase based transwell assay; format: functional, organism-based; settings: Human immunodeficiency virus 1, NL4.3, TZM-bl
Method in brief: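 Transwell format, gel reformulated without β-cyclodextrins. TZM-bl cells (4 × 10⁴/apical chamber, 3 μm pore) cultured overnight. 60 TCID₅₀ NL4.3 added apically with gel at 50%, final drug 5000–0.5 nM (tenfold steps); medium in basal compartment. Blank gel used for virus titration. Luciferase read-out; triplicates.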

[16] = test system: Human immunodeficiency virus 1; assay: Antiviral activity against HIV1 NL4.3 expressing reverse transcriptase L100I mutant infected in human TZM-bl cells incubated for 30 mins prior to infection measured after 48 hrs by luciferase assay; format: functional, organism-based; settings: Human immunodeficiency virus 1, NL4.3, TZM-bl; method in brief: as §1
[17] = Chemical stability in pH 4.2 solution assessed as drug recovery using compound gel formulation incubated for 1 month at room temperature under dark condition; format: physicochemical; settings: pH 4.2 solution (compound gel formulation), read-out: Drug recovery
Method in brief: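 Gel at pH 4.2 (vaginal formulation) with final drug concentration 17 μM stored 1 month at room temperature without light; drug recovery measured, with viscosity and pH monitored.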

[18] = test system: Human immunodeficiency virus 1; assay: Antiviral activity against HIV1 NL4.3 infected in human TZM-bl cells using compound gel formulation incubated for 30 mins prior to infection measured after 48 hrs by luciferase assay; format: functional, organism-based; settings: Human immunodeficiency virus 1, NL4.3, TZM-bl; method in brief: as §3

Compound	CC50 at 48 h [1] [µM]	EC50 [2] [µM]	EC50 [3] [µM]	EC50 [4] [µM]	EC50 [6] [µM]	EC50 [8] [µM]	EC50 [9] [µM]	other results
Cc1c(Cc2c(Cl)cccc2Cl)nc(N(C)Cc2ccc(N3CCN(C)CC3)cc2)[nH]c1=O	3.2	> 1	0.274	0.094	0.704	0.018	0.792	Stability (Liver microsome): 99%; Papp at 5 h [5]: 13.7 nm/s; Papp at 5 h [7]: 5.8 nm/s
Cc1c(Cc2c(Cl)cccc2Cl)nc(N(C)Cc2ccc(N3CCN(C(=O)OC(C)(C)C)CC3)cc2)[nH]c1=O	2.59			2.93				
Cc1cc(C)c(Nc2ccnc(Nc3ccc(C#N)cc3)n2)c(C)c1 [DAPIVIRINE]	3.4			0.0013				
COc1ccc(CN(C)c2nc(Cc3c(Cl)cccc3Cl)c(C)c(=O)[nH]2)cc1	17.9			0.015	0.68	0.01		IC50 [10]: 0.005 µM
COc1ccc(CN(C)c2nc(C(C)c3c(F)cccc3F)cc(=O)[nH]2)cc1 (centres undefined)	48.1	0.017	0.0091	0.0026	0.094	0.00087	0.034	
Cc1c(C(C)c2c(Cl)cccc2Cl)nc(N(C)Cc2ccc(N3CCOCC3)cc2)[nH]c1=O (centres undefined)	38.4	0.942	0.256	0.086	1.29	0.015	1.5	
COc1ccc(CN(C)c2nc(C(C)c3c(F)cccc3F)c(C)c(=O)[nH]2)cc1 (centres undefined)	88.8	0.031	0.017	0.0033	0.08		0.102	Activity [11]: Toxic; Stability (Liver microsome): 99%; selectivity ratio [12]: > 10000; EC50 [13]: 0.0087 µM; Papp at 5 h [5]: 55.4 nm/s; Activity [14]: Active; EC50 [15]: 0.03 µM; EC50 [16]: 0.084 µM; remaining at 730.5 h [17]: 100%; Papp at 5 h [7]: 37.8 nm/s; EC50 [18]: 0.0023 µM
COc1ccc(CN(C)c2nc(C(C)c3c(Cl)cccc3Cl)c(C)c(=O)[nH]2)cc1 (centres undefined)	> 100			0.012	0.209	0.01		IC50 [10]: 0.017 µM
Cc1c(C(C)c2c(Cl)cccc2Cl)nc(N(C)Cc2ccc([N+](=O)[O-])cc2)[nH]c1=O (centres undefined)	> 50			0.104				
Cc1c(C(C)c2c(F)cccc2F)nc(N(C)Cc2n[nH]c3ccccc23)[nH]c1=O (centres undefined)	> 100	> 10	0.95	0.329	> 10		> 10	EC50 [13]: 0.687 µM; EC50 [16]: > 10 µM
COc1ccc(C2CC2CSc2nc(C(C)c3c(F)cccc3F)c(C)c(=O)[nH]2)cc1 (centres undefined)	31.1	0.45	0.246	0.093	1.61	0.056	0.549	
Cc1c(C(C)c2c(F)cccc2F)nc(N(C)Cc2ccc([N+](=O)[O-])cc2)[nH]c1=O (centres undefined)	> 50	0.134	0.065	0.01	0.814		0.518	EC50 [13]: 0.03 µM; EC50 [16]: 1.5 µM
Cc1c(Cc2c(Cl)cccc2Cl)nc(N(C)Cc2ccc([N+](=O)[O-])cc2)[nH]c1=O	19.5	0.051	0.035	0.0086	0.201		0.367	Stability (Liver microsome): 99%; EC50 [13]: 0.013 µM; Papp at 5 h [5]: 109 nm/s; EC50 [16]: 0.22 µM; Papp at 5 h [7]: 19 nm/s; IC50 [10]: 0.00785 µM
Cc1c(C(C)c2c(Cl)cccc2Cl)nc(N(C)Cc2ccc(N3CCNCC3)cc2)[nH]c1=O (centres undefined)	13.2			0.102				
Cc1c(Cc2c(Cl)cccc2Cl)nc(N(C)Cc2ccc(N3CCNCC3)cc2)[nH]c1=O	20.7			0.11				
C[C@H](Cn1cnc2c(N)ncnc21)OCP(=O)(O)O [TENOFOVIR ANHYDROUS]								EC50 [15]: 3 µM
Cc1c(C(C)c2c(Cl)cccc2Cl)nc(N(C)Cc2ccc(N3CCN(C)CC3)cc2)[nH]c1=O (centres undefined)	> 10	0.294	0.103	0.029	0.627	0.0063	1.04	Stability (Liver microsome): 99%; Papp at 5 h [5]: 9.1 nm/s
Cc1c(C(C)c2c(F)cccc2F)nc(N(C)Cc2ccc(N3CCN(C)CC3)cc2)[nH]c1=O (centres undefined)	26.2	0.138	0.042	0.0079	0.331		2.46	EC50 [13]: 0.022 µM; EC50 [16]: 1.57 µM
Cc1c(Cc2c(Cl)cccc2Cl)nc(N(C)Cc2ccc(N3CCOCC3)cc2)[nH]c1=O	9.9			0.657				Stability (Liver microsome): 99%; Papp at 5 h [5]: 219 nm/s; IC50 [10]: 0.09 µM
